In ChEMBL document CHEMBL5108061, “Lectin-Targeted Prodrugs Activated by Pseudomonas aeruginosa for Self-Destructive Antibiotic Release” (J Med Chem, 2022):
≈ marks a conversion by molar mass, not a printed value.

Columns and labels:
[1] = molecular target: T1, PA-I galactophilic lectin (Pseudomonas aeruginosa (strain ATCC 15692 / PAO1 / 1C / PRS 101 / LMG12228), UniProt Q05097); test: Competitive binding affinity to recombinant Pseudomonas aeruginosa LecA expressed in Escherichia coli BL21(DE3) incubated for 30 to 60 mins by fluorescent polarization assay
T1 sequence (Q05097 whole entry): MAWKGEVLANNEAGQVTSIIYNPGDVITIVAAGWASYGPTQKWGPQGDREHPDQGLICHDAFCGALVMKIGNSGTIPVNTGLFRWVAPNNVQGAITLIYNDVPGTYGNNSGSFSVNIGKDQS
How it was run: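 Recombinant LecA (E. coli BL21(DE3), galactosyl-sepharose purified) at 40 μM with 20 nM fluorescein-galactoside reporter in TBS/Ca pH 7.4; compounds serially diluted with 30% DMSO co-solvent, technical triplicates; 30–60 min at 22 °C; fluorescence polarization (ex 485/em 535); four-parameter fit with plateaus fixed by pNP-β-D-Gal control; ≥3 independent experiments.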

Pseudomonas aeruginosa [2] = test: (§1) Antibacterial activity against Pseudomonas aeruginosa PA14 assessed inhibition of bacterial growth preincubated for 3 hrs in matrix containing human blood plasma spiked with fresh LB medium in PBS followed by overnight grown bacterial culture addition incubated for 18 to 20 hrs by broth microdilution method; type: functional; settings: time 21-23 hrs
How it was run: (§2)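 Prodrug serial dilutions in PBS/20% DMSO (1 mM to 1.9 μM) were diluted about 1:20 into matrix. Matrices: plasma 5 mL + PA14 LB-culture sterile filtrate 1 mL + PBS 4 mL; filtrate 1 mL + PBS 9 mL; PBS alone; plasma 5 mL + LB 1 mL + PBS 4 mL. Preincubation was 3 h at 37 °C, or <10 min at room temperature.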

Pseudomonas aeruginosa [3] = test: as §1, with “10 mins” for “3 hrs”; type: functional; how it was run: as §2
Pseudomonas aeruginosa [4] = test: as §1, with “Pseudomonas aeruginosa cell culture supernatant” for “fresh LB medium”, “PBS buffer” for “PBS”; type: functional; how it was run: as §2
Pseudomonas aeruginosa [5] = test: as §1, with “containing 50%” for “containing”, “and 10% Pseudomonas aeruginosa cell culture supernatant” for “spiked with fresh LB medium”; type: functional; settings: time 21-23 hrs; how it was run: as §2
Pseudomonas aeruginosa [6] = test: as §1, with “Pseudomonas aeruginosa cell culture supernatant” for “human blood plasma spiked with fresh LB medium”, “PBS buffer” for “PBS”; type: functional; settings: time 21-23 hrs; how it was run: as §2
Pseudomonas aeruginosa [7] = test: Antibacterial activity against Pseudomonas aeruginosa PA14 assessed inhibition of bacterial growth preincubated for 3 hrs in PBS buffer followed by overnight grown bacterial culture addition incubated for 18 to 20 hrs by broth microdilution method; type: functional; settings: time 21-23 hrs; how it was run: as §2
Elastase [8] = molecular target: T2, Elastase (Pseudomonas aeruginosa (strain ATCC 15692 / PAO1 / 1C / PRS 101 / LMG12228), UniProt P14756); test: Prodrug activation assessed as LasB-mediated drug release in Pseudomonas aeruginosa PA14 cell supernatant in presence of human blood plasma and measured for 3 hrs by HPLC-MS analysis; type: cell-free
Pseudomonas aeruginosa [9] = test: Antibacterial activity against Pseudomonas aeruginosa PA14 assessed inhibition of bacterial growth preincubated for 10 mins in PBS buffer followed by overnight grown bacterial culture addition incubated for 18 to 20 hrs by broth microdilution method; type: functional; how it was run: as §2
[10] = molecular target: Fucose-binding lectin PA-IIL (Pseudomonas aeruginosa (strain ATCC 15692 / DSM 22644 / CIP 104116 / JCM14847 / LMG 12228 / 1C / PRS 101 / PAO1), UniProt Q9HYN5); test: Competitive binding affinity to recombinant Pseudomonas aeruginosa PAO1 LecB expressed in Escherichia coli BL21(DE3) incubated for 4 to 8 hrs by fluorescent polarization assay
Pseudomonas aeruginosa [11] = test: as §1, with “10 mins” for “3 hrs”, “Pseudomonas aeruginosa cell culture supernatant” for “fresh LB medium”, “PBS buffer” for “PBS”; type: functional; how it was run: as §2
[12] = Stability of compound in human blood plasma spiked with Pseudomonas aeruginosa PA14 matrix assessed as hydrolysis of prodrug and measured upto 3 hrs by HPLC-MS/MS analysis; type: ADME, cell-free
Elastase [13] = molecular target: T2, Elastase; test: Prodrug activation assessed as LasB- mediated drug release in Pseudomonas aeruginosa PA14 cell supernatant and measured after 24 hrs by HPLC-MS analysis
Pseudomonas aeruginosa [14] = test: Antibacterial activity against Pseudomonas aeruginosa PA14 assessed inhibition of bacterial growth incubated for 18 to 20 hrs by broth microdilution method; type: functional; settings: time 18-20 hrs
How it was run: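 Broth microdilution per EUCAST in Müller-Hinton broth II, no matrix preincubation. […] Inoculum from overnight LB-agar colonies adjusted to OD600 0.08–0.13, diluted 1:100, final 5 × 10^5 cfu/mL.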

[15] = Protein binding in CD-1 mouse plasma at 1 uM incubated for incubated for 2 hrs by HPLC-MS/MS analysis; type: ADME, cell-free
How it was run: (§3)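 Rapid equilibrium dialysis; compound at 1 μM final in pooled CD-1 mouse plasma or pooled mixed-gender human plasma, dialysed against buffer; naproxen as high-binding control.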

[16] = Stability in mouse plasma assessed as half life at 1 uM and measured upto 240 mins by HPLC-MS/MS analysis; type: ADME, cell-free; settings: 4 h
How it was run: (§4)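 Compound at 1 μM final in prewarmed mouse or human plasma (pH 7.4), 37 °C, sampled at 0–240 min; extracted with acetonitrile containing caffeine internal standard; HPLC-MS/MS, peak area normalized to internal standard and time 0; procaine and procainamide controls; ≥3 independent repeats.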

A549 = test: Cytotoxicity against human A549 cells assessed as reduction in cell viability incubated for 24 hrs by MTT assay
[17] = Protein binding in human plasma at 1 uM incubated for incubated for 2 hrs by HPLC-MS/MS analysis; type: ADME, cell-free; how it was run: as §3
[18] = Stability in human plasma assessed as half life at 1 uM and measured upto 240 mins by HPLC-MS/MS analysis; type: ADME, cell-free; settings: 4 h; how it was run: as §4
[19] = Drug uptake in human A549 cells assessed as intracellular accumulation at 10 ug/ml incubated for 15 to 60 mins by HPLC-MS/MS analysis; type: ADME, cell-based; settings: time 15-60 min, dose 10 µg/ml
How it was run: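 A549 cells grown to 95% confluence in DMEM/10% FCS, exposed to 10 μg/mL compound for 15, 30 and 60 min at 37 °C; washed twice with PBS, lysed in MeOH; medium, washes and extracts extracted with MeOH containing caffeine internal standard and quantified by HPLC-MS/MS against calibration/QC samples; technical duplicates, two biological replicates.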

[20] = Metabolic stability in mouse liver microsomes assessed as half life at 100 uM preincubated for 5 mins followed by NADPH addition and measured upto 60 mins by HPLC-MS/MS analysis; type: ADME, Microsome; settings: time 65 min
How it was run: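 Thawed mouse liver microsomes (20 mg/mL stock) were pre-incubated with compound (100 μM stock) in 100 mM phosphate buffer for 5 min at 37 °C. Reactions were started with NADPH (20 mM stock) and run in triplicate at 37 °C with shaking. Samples taken at 0, 5, 15, 30 and 60 min were quenched with acetonitrile and analysed by HPLC-MS/MS. Peak areas were normalised to 0 min, and half-life came from linear regression.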

[21] = Metabolic stability in mouse liver microsomes assessed as intrinsic clearance measured per mg protein at 100 uM preincubated for 5 mins followed by NADPH addition and measured upto 60 mins by HPLC-MS/MS analysis; type: ADME, Microsome; settings: time 65 min, read-out: CLH
How it was run: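 Mouse liver microsomes (5 μL of 20 mg/mL) were mixed with 2 μL of 100 μM compound in 100 mM phosphate buffer and warmed 5 min at 37 °C. NADPH (10 μL of 20 mM) started the reaction, run in triplicate at 150 rpm. Samples were quenched with acetonitrile at 0–60 min and read by HPLC-MS/MS. Half-life came from linear regression of the 0-min-normalized areas, and CLint was derived from it.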

T2 sequence (P14756 whole entry): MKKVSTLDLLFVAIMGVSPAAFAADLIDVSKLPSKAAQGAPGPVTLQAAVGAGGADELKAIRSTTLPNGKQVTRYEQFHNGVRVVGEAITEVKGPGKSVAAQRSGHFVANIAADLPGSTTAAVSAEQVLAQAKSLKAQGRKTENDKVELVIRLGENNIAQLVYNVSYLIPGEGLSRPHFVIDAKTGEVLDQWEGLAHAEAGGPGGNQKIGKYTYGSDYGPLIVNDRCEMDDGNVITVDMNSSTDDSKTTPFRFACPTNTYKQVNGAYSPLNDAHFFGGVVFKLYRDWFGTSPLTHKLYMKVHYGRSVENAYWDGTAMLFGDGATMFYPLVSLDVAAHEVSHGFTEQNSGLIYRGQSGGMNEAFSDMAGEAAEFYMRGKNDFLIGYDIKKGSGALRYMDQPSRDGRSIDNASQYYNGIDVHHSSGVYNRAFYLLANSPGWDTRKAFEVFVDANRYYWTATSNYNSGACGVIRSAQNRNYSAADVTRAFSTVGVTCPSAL
Fucose-binding lectin PA-IIL, sequence (Q9HYN5 whole entry): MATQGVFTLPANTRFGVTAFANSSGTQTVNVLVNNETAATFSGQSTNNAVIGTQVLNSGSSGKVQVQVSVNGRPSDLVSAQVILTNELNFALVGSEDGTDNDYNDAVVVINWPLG

Row | Compound | IC50 [1] [µM] | MIC (Pseudomonas aeruginosa [2]) [µM] | MIC (Pseudomonas aeruginosa [3]) [µM] | MIC (Pseudomonas aeruginosa [4]) [µM] | MIC (Pseudomonas aeruginosa [5]) [µM] | MIC (Pseudomonas aeruginosa [6]) [µM] | MIC (Pseudomonas aeruginosa [7]) [µM] | Drug metabolism (Elastase [8]) | MIC (Pseudomonas aeruginosa [9]) [µM] | MIC (Pseudomonas aeruginosa [11]) [µM] | Stability [12] | MIC (Pseudomonas aeruginosa [14]) [µM] | also measured
1 | O=[N+]([O-])c1ccc(O[C@@H]2O[C@H](CO)[C@H](O)[C@H](O)[C@H]2O)cc1 | 61.9 |  |  |  |  |  |  |  |  |  |  |  | 
2 | CC(C)C[C@H](NC(=O)CNC(=O)[C@H](C)NC(=O)c1ccc(S(=O)(=O)NC[C@H]2O[C@@H](C)[C@@H](O)[C@@H](O)[C@@H]2O)cc1)C(=O)N[C@@H](C)C(=O)N1CCN(c2cc3c(cc2F)c(=O)c(C(=O)O)cn3C2CC2)CC1 |  | ≥ 25 | ≥ 25 | ≥ 25 | ≥ 25 | ≥ 25 | > 25 | Metabolite_Notdetected | > 25 | ≥ 25 | Stable |  | IC50 [10]: 4.63 µM
3 | CC(C)C[C@H](N)C(=O)N[C@@H](C)C(=O)N[C@H]1CCN(c2cc3c(cc2F)c(=O)c(C(=O)O)cn3C2CC2)C1 |  |  |  |  |  |  |  |  |  |  |  | 58 (≈ 29.9 µg/mL) | Drug metabolism (Elastase [13]): Metabolite_Notdetected
4 | CC(C)C[C@H](NC(=O)CNC(=O)[C@H](C)NC(=O)c1ccc(S[C@@H]2O[C@H](CO)[C@H](O)[C@H](O)[C@H]2O)cc1)C(=O)N[C@@H](C)C(=O)N[C@H]1CCN(c2cc3c(cc2F)c(=O)c(C(=O)O)cn3C2CC2)C1 | 29.8 | 0.78 (≈ 0.735 µg/mL) | ≥ 25 | 0.78 (≈ 0.735 µg/mL) | 0.1 (≈ 0.0942 µg/mL) | 0.195 (≈ 0.184 µg/mL) | > 25 | Metabolite_Detected | > 25 | 0.195 (≈ 0.184 µg/mL) | Stable |  | PPB [15]: 74%; t1/2 [16]: > 4 h; IC50 (A549): 21.7 µM; PPB [17]: 97.2%; t1/2 [18]: > 4 h
5 | Cl.N[C@H]1CCN(c2cc3c(cc2F)c(=O)c(C(=O)O)cn3C2CC2)C1 |  |  |  |  |  |  |  |  |  |  |  | 0.027 | Drug uptake [19]: 2000 ng/mL; t1/2 [16]: > 4 h; t1/2 [18]: 2.25 h; half-life at 100 µM [20]: > 1 h; microsomal CLint at 100 µM [21]: < 23 µL/min/mg
6 | CC(C)C[C@H](N)C(=O)N[C@@H](C)C(=O)NC[C@H]1CCN(c2cc3c(cc2F)c(=O)c(C(=O)O)cn3C2CC2)C1 |  |  |  |  |  |  |  |  |  |  |  | 28 (≈ 14.8 µg/mL) | 
7 | NC[C@@H]1CCN(c2cc3c(cc2F)c(=O)c(C(=O)O)cn3C2CC2)C1 |  |  |  |  |  |  |  |  |  |  |  | 0.29 (≈ 0.1 µg/mL) | 
8 | CC(C)C[C@H](NC(=O)CNC(=O)[C@H](C)NC(=O)c1ccc(S[C@@H]2O[C@H](CO)[C@H](O)[C@H](O)[C@H]2O)cc1)C(=O)N[C@@H](C)C(=O)NC[C@@H]1CCN(c2cc3c(cc2F)c(=O)c(C(=O)O)cn3C2CC2)C1 | 28 | 12.5 (≈ 12 µg/mL) | > 25 | 1.56 (≈ 1.49 µg/mL) | 1.56 (≈ 1.49 µg/mL) | 1.56 (≈ 1.49 µg/mL) | > 25 | Metabolite_Detected | > 25 | 3.13 (≈ 2.99 µg/mL) | Stable |  | 
9 | CC(C)C[C@H](NC(=O)CNC(=O)[C@H](C)NC(=O)c1ccc(S[C@@H]2O[C@H](CO)[C@H](O)[C@H](O)[C@H]2O)cc1)C(=O)N[C@@H](C)C(=O)N1CCN(c2cc3c(cc2F)c(=O)c(C(=O)O)cn3C2CC2)CC1 | 31.7 | ≥ 25 | > 25 | ≥ 25 | ≥ 25 | ≥ 25 | > 25 | Metabolite_Notdetected | > 25 | ≥ 25 | Stable |  | 
10 | CC(C)C[C@H](NC(=O)CNC(=O)[C@H](C)NC(=O)c1ccc(S(=O)(=O)NC[C@H]2O[C@@H](C)[C@@H](O)[C@@H](O)[C@@H]2O)cc1)C(=O)N[C@@H](C)C(=O)N[C@H]1CCN(c2cc3c(cc2F)c(=O)c(C(=O)O)cn3C2CC2)C1 |  | 0.78 (≈ 0.77 µg/mL) | ≥ 25 | 1.56 (≈ 1.54 µg/mL) | 0.1 (≈ 0.0987 µg/mL) | 0.39 (≈ 0.385 µg/mL) | > 25 | Metabolite_Detected | > 25 | 0.78 (≈ 0.77 µg/mL) | Stable |  | Drug uptake [19]: 55 ng/mL; PPB [15]: 30.1%; t1/2 [16]: 1.23 h; IC50 (A549): > 50 µM; PPB [17]: 51.1%; t1/2 [18]: 2.25 h; IC50 [10]: 3.59 µM
11 | CC(C)C[C@H](NC(=O)CNC(=O)[C@H](C)NC(=O)c1ccc(S(=O)(=O)NC[C@H]2O[C@@H](C)[C@@H](O)[C@@H](O)[C@@H]2O)cc1)C(=O)N[C@@H](C)C(=O)NC[C@@H]1CCN(c2cc3c(cc2F)c(=O)c(C(=O)O)cn3C2CC2)C1 |  | 12.5 (≈ 12.5 µg/mL) | ≥ 25 | 3.13 (≈ 3.13 µg/mL) | 1.56 (≈ 1.56 µg/mL) | 1.56 (≈ 1.56 µg/mL) | > 25 | Metabolite_Detected | > 25 | 3.13 (≈ 3.13 µg/mL) | Stable |  | IC50 [10]: 4.29 µM
12 | O=C(O)c1cn(C2CC2)c2cc(N3CCNCC3)c(F)cc2c1=O [CIPROFLOXACIN] |  | 0.156 (≈ 0.0517 µg/mL) | 0.156 (≈ 0.0517 µg/mL) |  | 0.156 (≈ 0.0517 µg/mL) |  | 0.125 (≈ 0.0414 µg/mL) |  | 0.125 (≈ 0.0414 µg/mL) | 0.25 (≈ 0.0828 µg/mL) |  | 0.125 (≈ 0.0414 µg/mL) | 
